High-throughput results deposited in PubChem BioAssay by several laboratories.
A selection: hits, their analogues and other compounds. The true share with any hit is near 5.8%.
Pyk2 oligo antag – blocks oligomerization of human Pyk2 in cells | Q14289 | Q293 cells, Pyk2 FERM NanoBiT luminescence; hits give low values | z-score (the deposit names both 25 µM and 10 µM) | 99,000 tested, 0.83% active | AID 1347419;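 active means Z-score of -3 or lower, scaled per plate to the spread of control and sample wells; inactive means z-score above -3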;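 further: negative z-score means lost luminescence so less FERM oligomerization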
PLK1 PBD inh – inhibitors of human Plk1 polo box domain binding; AID 693; Plk1 PBD phosphopeptide binding, fluorescence polarization; 97,000 tested, 0.13% active; inhibition, %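 (tested at about 20 µM)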; in the data active means inhibition above about 34%, passing the limit was not always enough
FAK blocker – inhibitors of human focal adhesion kinase | Q05397 | biochemical FAK kinase activity assay | inhibition, %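 (tested at 7 µM)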 | 97,000 tested, 0.84% active; in the data active means inhibition above about 19%;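 further: 0% = DMSO and 100% = reference compound high control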
HIV Rev-RRE inh – disrupts HIV-1 Rev binding to RRE RNA; P05866; Rev peptide-RRE RNA binding, FRET; inhibition, % at 8 µM; 97,000 tested, 0.79% active; AID 704;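 active means inhibition above the screen-wide mean plus 3 SD, cut at about 35% in these data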;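 further: 0% = median DMSO wells and 100% = median Neomycin B control wells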
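Test system: Cy5-tagged RRE RNA duplex with fluorescein-tagged Rev peptide | Read-out: % inhibition of FRET ratio versus controls | Probe or stimulus: Labelled Rev peptide | Incubation: 5 min RNA-compound premix plus 15 min binding step, 25 °C | Technique: FRET fluorescence readout | Benchmarks: DMSO low control, neomycin B high control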
Cav32 inh – inhibitors of human Cav3.2 T-type calcium channel; Cav3.2-expressing cells, Fluo-4 calcium fluorescence FDSS; hits give low values; 100,000 tested, 4% active; B-score at 10 µM;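 active means single-dose well whose peak fluorescence ratio is a statistical outlier from its plate by either plate-standardised score or position-corrected B-score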
PLK1 inh – PLK1 (human) kinase inhibition. P53350. recombinant PLK1 kinase, TR-FRET peptide phosphorylation. inhibition, % at 10 µM. 97,000 tested, 0.53% active;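 active means inhibition of 50% or more in the single-concentration screen; inactive means inhibition below 50%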;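 further: 0% = DMSO max control and 100% = H-89 dihydrochloride min control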
The depositor's hits bear a star; [ ] = another dose, or the depositor's remark.

`COc1ccccc1-c1noc(CCC(=O)Nc2cccc(C(F)(F)F)c2)n1` gave Pyk2 oligo antag -1.74 and Cav32 inh -7.58*.
Cc1nn(-c2ccccc2C(=O)O)c(=O)c2ccccc12 was read as Pyk2 oligo antag -0.14, PLK1 PBD inh -1.5, FAK blocker 4.8, HIV Rev-RRE inh 6.2, Cav32 inh -0.00531 and PLK1 inh 0.2.
Screening CCCCC(c1nnnn1CC1CCCO1)N1CCN(c2cc(Cl)ccc2C)CC1 (stereo unspecified) returned Pyk2 oligo antag -1.89, PLK1 PBD inh -6.7, FAK blocker -6.9, HIV Rev-RRE inh -1.9, Cav32 inh -5.27* and PLK1 inh 0.1.
O=C(CCC(=O)c1cccs1)OCC(=O)N1CCN(C(=O)c2ccco2)CC1 was read as Pyk2 oligo antag 0.34, PLK1 PBD inh 29.5, FAK blocker 0.4, HIV Rev-RRE inh 7.9, Cav32 inh -0.0705 and PLK1 inh -14.6.
Cc1c(C(=O)N2CCCCC2)oc2ccc(S(=O)(=O)N3CC(C)CC(C)C3)cc12 (stereo unspecified) was read as Pyk2 oligo antag -0.34, PLK1 PBD inh -22.3, FAK blocker -1.1, HIV Rev-RRE inh 1.1 and PLK1 inh -8.3.
Screening Cc1ccc(CN2[C@@H](CC(C)C)COCCS2(=O)=O)cc1 returned Cav32 inh -0.354.
O=C(CNCC1CCCCC1)Nc1ccccc1N1CCCCC1 was read as Pyk2 oligo antag 0.25, PLK1 PBD inh 2.5, FAK blocker 5.0, HIV Rev-RRE inh 11.3, Cav32 inh -7.13* and PLK1 inh -6.4.
COc1ccc(N2CCN(c3oc(COc4ccccc4Cl)nc3C#N)CC2)cc1 was read as Pyk2 oligo antag 0.88 and Cav32 inh -2.31.
Screening Cc1cc(Cl)ccc1OCC(=O)N1CC(C)CC(C)C1 (stereo unspecified) returned Pyk2 oligo antag -0.23, PLK1 PBD inh -10.3, FAK blocker -0.3, HIV Rev-RRE inh 12.2, Cav32 inh -5.32* and PLK1 inh -6.7.
For CC1=Nc2ccccc2/C1=C\c1nc(-c2ccc(F)cc2)oc1O the results were Pyk2 oligo antag -0.09, PLK1 PBD inh -36.9, FAK blocker -1.0, HIV Rev-RRE inh 52.2*, Cav32 inh 0.89 and PLK1 inh -12.4.
N#CC1=C(N)OC2=C(C(=O)CCC2)C1c1ccccc1 (stereo unspecified) was read as Pyk2 oligo antag 0.93, PLK1 PBD inh -7.5, FAK blocker 5.3, HIV Rev-RRE inh 6.1, Cav32 inh -0.924 and PLK1 inh 0.0.
CCC1=C(OC(=O)N(CC)CC)N2C(=O)OC(=NCCc3c[nH]c4ccccc34)[C@]2(C)[C@H]2C1=CC[C@H]1C(=O)N(C)C(=O)[C@H]12 was read as Cav32 inh -0.0142.
`COc1ccc2nc(SCC(=O)N(C)C3CCCCC3)c(C#N)cc2c1` gave Pyk2 oligo antag -2.91, PLK1 PBD inh -3.0, FAK blocker -1.5, HIV Rev-RRE inh 13.3, Cav32 inh -3.73 and PLK1 inh -2.9.
COC(=O)[C@@H]1CCCN1C(=O)[C@@H](NC(=O)OC(C)(C)C)C(C)C was read as Cav32 inh 1.07.
Cc1cc(C(=O)Cn2nnc(-c3ccc(Cl)cc3)n2)c(C)n1CC1CCCO1 (stereo unspecified) was read as Pyk2 oligo antag 1.4, PLK1 PBD inh -34.8, FAK blocker 2.6, HIV Rev-RRE inh -0.1, Cav32 inh -5.21* and PLK1 inh 0.8.
Cc1ccc(N(C(=O)Cc2c[nH]c3ccccc23)C(C(=O)NC2CCCCC2)c2ccco2)cc1 (stereo unspecified) was read as Pyk2 oligo antag 2.07, PLK1 PBD inh 11.8, FAK blocker -1.0, HIV Rev-RRE inh 2.7, Cav32 inh -4.82* and PLK1 inh -5.5.
For O=C(NC1CC2CCC(C1)N2C(=O)NCc1ccccc1)NC12CC3CC(CC(C3)C1)C2 (stereo unspecified) the results were Pyk2 oligo antag -0.61, PLK1 PBD inh -18.6, FAK blocker -2.7, HIV Rev-RRE inh -3.3 and PLK1 inh -3.9.
Screening Cc1c(Cl)cccc1NC(=O)c1ccc(OCC(=O)NCc2ccccc2)cc1 returned Pyk2 oligo antag -1.05.
`Cc1nn(Cc2cccc(C(=O)Nc3ccn(Cc4ccccc4F)n3)c2)c(C)c1[N+](=O)[O-]` gave Pyk2 oligo antag -0.13, PLK1 PBD inh -2.5, FAK blocker 4.2, HIV Rev-RRE inh 9.4, Cav32 inh -4.33* and PLK1 inh -6.4.
Screening O=C(c1ccc(Cn2c(=O)[nH]c3ccccc3c2=O)cc1)N1CCN(c2ccc(F)cc2)CC1 returned Pyk2 oligo antag 0.91, PLK1 PBD inh 12.9, FAK blocker -1.4, HIV Rev-RRE inh -0.3, Cav32 inh -8.97* and PLK1 inh -0.6.
CN(C)c1ccc(/C=C/C(O)=C2/C(=O)N(C)C3(C)CC2c2ccccc2O3)cc1 (stereo unspecified) was read as PLK1 PBD inh -54.4, FAK blocker -0.4, HIV Rev-RRE inh 121.1*[fluorescence artefact?], Cav32 inh -6.23* and PLK1 inh -19.7.
`O=c1c2ccccc2nc(-c2ccccc2)n1Cc1ccco1` gave Pyk2 oligo antag -1.56, PLK1 PBD inh 11.8, FAK blocker -0.5, HIV Rev-RRE inh 0.6, Cav32 inh -0.215 and PLK1 inh -12.4.
`O=C(CN1CCc2ccccc2C1)Nc1ccccc1N1CCCCCC1` gave Pyk2 oligo antag -0.82, PLK1 PBD inh -12.2, FAK blocker 0.3, HIV Rev-RRE inh 1.3, Cav32 inh -3.32* and PLK1 inh 18.4.
CCCCNc1oc(-c2cccs2)nc1S(=O)(=O)c1ccccc1 was read as Pyk2 oligo antag 0.21, PLK1 PBD inh 8.3, FAK blocker -1.4, HIV Rev-RRE inh 13.1, Cav32 inh -3.26* and PLK1 inh -13.6.
N#Cc1nc(COc2ccccc2Cl)oc1N1CCCCCC1 was read as PLK1 PBD inh 18.1, FAK blocker 2.8, HIV Rev-RRE inh 14.3, Cav32 inh 0.584 and PLK1 inh -8.8.
For COc1ccc(C2C=C(c3ccc(Br)s3)Nc3ncnn32)cc1OC (stereo unspecified) the results were Cav32 inh -8.74*.
Screening C/C(=N/NC(=O)c1ccc(Br)o1)C(C)C returned Pyk2 oligo antag 0.11.
`CCCCNC(=O)c1onc(CSc2cccc3ccccc23)c1C(=O)O` gave PLK1 PBD inh 4.0, FAK blocker -10.8, HIV Rev-RRE inh -1.9, Cav32 inh -3.1* and PLK1 inh -9.7.
